# This is a sample that favours compounds with a hit; in the whole collection about 2.5% have one here.
# DENV2 CPE rescue: inhibitors of DENV2 cytopathic effect, primary screen, cell-based, plate reader, single concentration. hit rate 1.7% among 350,000. DENV2-infected cells, cytopathic effect rescue. CPE inhibition, % at 9.99 µM; in the data active = CPE inhibition above about 20%, passing the limit was not always enough; inconclusive = no clear call, values can overlap the other calls; tested in BHK-21 cells;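 note: 0% = median of neutral control wells and 100% = median of positive control wells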
# ERAP1 inh: human ERAP1 aminopeptidase inhibitors, primary screen, biochemical, single point, plate reader | hit rate 0.15% among 340,000 | AID 652197, 2013 | Endoplasmic reticulum aminopeptidase 1 (Homo sapiens), Q9NZ08 | inhibition, % at 10.7 µM | recombinant ERAP1, Leu-AMC fluorescence, 60 min;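 active = mean replicate inhibition of at least 30%, or all replicates individually reaching that 30% level; inactive = mean below 30% and not every replicate reaching it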;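 note: 0% = neutral control wells and 100% = L-leucinethiol positive control wells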
# Target sequence (Q9NZ08 whole entry, looked up): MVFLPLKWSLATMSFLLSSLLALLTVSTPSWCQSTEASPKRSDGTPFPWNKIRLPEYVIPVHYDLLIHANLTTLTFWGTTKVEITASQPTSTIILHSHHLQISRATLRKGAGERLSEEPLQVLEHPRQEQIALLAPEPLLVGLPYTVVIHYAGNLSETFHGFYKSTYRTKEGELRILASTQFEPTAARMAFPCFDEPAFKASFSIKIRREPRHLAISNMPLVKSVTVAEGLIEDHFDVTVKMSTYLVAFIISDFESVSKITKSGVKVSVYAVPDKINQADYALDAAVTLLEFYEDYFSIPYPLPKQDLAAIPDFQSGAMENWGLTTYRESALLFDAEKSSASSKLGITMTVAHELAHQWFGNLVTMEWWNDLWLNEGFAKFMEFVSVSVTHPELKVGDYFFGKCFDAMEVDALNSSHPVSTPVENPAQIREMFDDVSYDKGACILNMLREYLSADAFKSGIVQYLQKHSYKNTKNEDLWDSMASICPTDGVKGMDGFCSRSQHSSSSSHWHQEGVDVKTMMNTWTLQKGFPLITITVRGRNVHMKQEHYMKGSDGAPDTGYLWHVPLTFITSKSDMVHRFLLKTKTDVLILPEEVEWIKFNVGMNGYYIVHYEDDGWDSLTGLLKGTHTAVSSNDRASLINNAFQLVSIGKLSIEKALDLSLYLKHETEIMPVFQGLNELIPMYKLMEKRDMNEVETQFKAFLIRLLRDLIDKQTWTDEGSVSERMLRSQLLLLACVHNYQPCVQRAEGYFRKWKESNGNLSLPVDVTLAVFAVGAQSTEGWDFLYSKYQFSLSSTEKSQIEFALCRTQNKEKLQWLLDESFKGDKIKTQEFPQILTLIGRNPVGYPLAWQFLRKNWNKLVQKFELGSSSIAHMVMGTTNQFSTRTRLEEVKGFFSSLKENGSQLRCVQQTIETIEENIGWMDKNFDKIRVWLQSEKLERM
# PglD inh: C. jejuni PglD acetyltransferase inhibitors, primary screen, biochemical, DTNB colorimetric, single point; inhibition, % at 12.5 µM; UDP-N-acetylbacillosamine N-acetyltransferase PglD (Campylobacter jejuni); purified PglD enzyme, DTNB colorimetric CoA detection; hit rate 0.098% among 360,000; in the data active = inhibition above about 16%, passing the limit was not always enough; inconclusive = no clear call, values can overlap the other calls
# SIRT5 block: SIRT5 desuccinylase inhibitors, primary screen, biochemical, fluorescence imaging, single point, set 5 | AID 652115, 2013 | inhibition, % at 15 µM | Purified SirT5, succinyl-peptide AMC, trypsin-coupled fluorescence | hit rate 1.1% among 330,000; in the data active = inhibition above about 15%; inconclusive = no clear call, values can overlap the other calls
# E-sel inducer: E-selectin induction in HUVECs, primary screen, imaging, HUVEC, immunofluorescence imaging, single point | activation, % at 7.58 µM | hit rate 0.37% among 260,000 | P16581 | normalized: neutral wells 0, TNF-alpha wells 100;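 active = mean E-selectin-positive cell signal at least 10% of the positive control, reached in at least 60% of replicates, without over 20% cell loss; inconclusive = no rule given, readout overlaps actives, possibly toxicity-flagged; inactive = the rest, including those meeting only one limit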
#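 Read-out: % PE-positive cells | Test system: HUVEC | Doses: One compound dose added by pin transfer | Buffer or medium: EGM-2 over gelatin coat | Signal: Immunofluorescence imaging | Benchmarks: TNF-alpha, DMSO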
# * marks the source's active call; other numbers are inactive results; u = inconclusive; x = no result given.
SMILES,DENV2 CPE rescue,ERAP1 inh,PglD inh,SIRT5 block,E-sel inducer
O=C(/C(=C/O)N=Nc1ccccc1)c1ccc(Cl)cc1,14,1,x,-5,2
Cc1cnc(NC(=O)C2CC(=O)N(c3ccc4c(c3)OCCO4)C2)s1 (stereo not drawn),-6,0,x,x,0
Cc1ccccc1S(=O)(=O)N1CC(=O)N2[C@H](C1)[C@@H](c1ccc(C#CCN(C)C)cc1)[C@@H]2CO,3,2,x,-1,1
N#Cc1cccc(NC(=O)CCN2C(=O)C3CCCCC3C2=O)c1 (stereo not drawn),3,-1,-5,-2,1
Cc1cc(C)c2oc(-c3ccc(Cl)c(NC(=O)c4ccc(C#N)cc4F)c3)nc2c1,x,x,-2,x,x
CC1CCN(c2nc3c(=O)[nH]c(N)nc3n2[C@@H]2O[C@H](CO)[C@@H](O)[C@H]2O)CC1,3,0,5,-1,69*
O=C(C1CCOCC1)N1C[C@@H]2[C@H](c3ccccc31)[C@H](CO)N2C(=O)c1ccccc1,89*,2,-1,4,1
Cn1cnc(S(=O)(=O)N2C[C@@H](O)COC[C@@H]3O[C@@H](CC(=O)NC4CCCC4)CC[C@H]32)c1,114*,0,5,-1,0
N#C[C@H]1[C@@H](c2ccccc2C2=CCCC2)[C@H](CO)N1C(=O)C1CCC1,-5,-2,x,2,0
CCCNC(=O)[C@@H]1c2ccccc2C(=O)N(Cc2ccccc2OC)[C@H]1c1ccc(CO)cc1,34*,0,2,-2,x
CN(C)C(=O)[C@@H]1[C@@H](CO)[C@@H]2Cn3c(ccc(C4=CCCC4)c3=O)[C@H]1N2S(=O)(=O)c1cn(C)cn1,22*,5,-2,-29,0
CC(=O)N1[C@H](CO)[C@@H](c2ccccc2)C12CN(C(=O)c1ccc3c(c1)OCO3)C2,55*,-4,x,0,0
Cc1cccc(S(=O)(=O)N2CCCCN3[C@H](CO)[C@H](c4ccc(-c5ccncc5)cc4)[C@@H]3C2)c1,33*,3,0,12,-1
COc1ccc(C(=O)N2CCN(S(=O)(=O)c3ccc(C)cc3C)CC2)cc1OC,13,4,1,-2,0
COc1ccc(C(C)NC(=O)c2ccoc2C)cc1OC (stereo not drawn),x,x,-1,x,x
O=C(C[C@@H]1C[C@@H]2c3cc(NC(=O)Cc4ccncc4)ccc3O[C@@H]2[C@@H](CO)O1)NCCN1CCCCC1,77*,0,0,1,0
C[C@H](CO)N1C[C@H](C)[C@H](CN(C)Cc2ccc(-c3ccccc3)cc2)Oc2ccc(NS(C)(=O)=O)cc2C1=O,-1,-1,-1,1,0
COc1cc(NC(=O)COC(=O)CSc2ccccc2F)c(C)cc1[N+](=O)[O-],9,-3,x,-4,0
Cc1ccc(C(=O)Nc2cc(C)nn2CCC#N)cc1,12,0,-4,1,32*
COc1ccc(C(C(=O)NCc2ccccc2)n2c(-c3ccncc3)nc3ccccc32)cc1 (stereo not drawn),22*,6,x,x,0
Cc1noc(C)c1S(=O)(=O)Nc1ccc2c(c1)CC(=O)N([C@@H](C)CO)C[C@H](C)[C@H](CN(C)Cc1ccc(C(=O)Nc3ccccc3N)cc1)O2,61*,-3,x,-2,x
OC(COc1ccc(Cl)cc1Cl)Cn1ccnc1 (stereo not drawn),42*,1,0,1,1
COCC(=O)N1CCC2(CC1)CN(C(=O)Nc1ccccc1F)[C@H](CO)c1[nH]c3cc(OC)ccc3c12,25*,-1,x,3,0
CCCCCCCCN1[C@@H](CC(=O)O)c2cc(C(F)(F)F)ccc2S1(=O)=O,3,2,-4,40*,0
O=C(CC1CC1)N1CC(=O)N2[C@H](C1)[C@H](c1ccc(C#Cc3ccccc3)cc1)[C@@H]2CO,6,-2,x,-3,0
CCCN1CCC(=O)N([C@H](CSc2ccc(OC)cc2)c2ccccc2)CC1,1,0,-4,21*,x
